The nature of series [1]: (§1) Cytotoxicity against human WI38 cells assessed as growth inhibition after 4 days by cell-titer-Glo assay. In kind it is cell-based, WI-38. The settings on record: WI-38 cells. Put shortly:
(§2)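 WI-38 normal fibroblasts grown in DMEM + 10% FBS at 37 °C, 5% CO2. Pre-cultured 24 hr, then exposed to compound at 0-30 µM for 4 days. Viability read by CellTiter-Glo 2.0; GI50 by linear interpolation of concentration-response curves, mean of triplicates.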

For series [2], the target named is T1, 5-demethoxyubiquinone hydroxylase, mitochondrial (Homo sapiens) (UniProt Q99807).
T1 sequence (whole entry): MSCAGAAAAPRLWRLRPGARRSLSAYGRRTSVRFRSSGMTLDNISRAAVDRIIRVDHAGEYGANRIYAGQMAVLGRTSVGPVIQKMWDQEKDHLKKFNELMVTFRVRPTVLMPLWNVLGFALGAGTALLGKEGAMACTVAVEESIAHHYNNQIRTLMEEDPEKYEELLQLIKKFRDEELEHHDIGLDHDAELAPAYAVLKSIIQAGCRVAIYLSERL
In words: Inhibition of COQ7 in human HeLa cells assessed as DMQ10 level per well at 10 uM after 2 days by HPLC analysis relative to control. In kind it is cell-based. The arrangement: scale not given: the % may be the effect or the level left. Put shortly:
(§3)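 HeLa cells cultured overnight, then exposed 48 hr to compound (single 30 µM screen, 10 µM, or graded doses); 0.5-1.0% DMSO controls. Quinones extracted with ethanol/n-hexane after K3Fe(CN)6 oxidation and UQ9 internal standard, then resolved by C18 HPLC with UV at 275 nm. DMQ10 and UQ10 reported as ng/well and DMQ10 as % of total quinone; mean of duplicates.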

The target in series [3] is T1, 5-demethoxyubiquinone hydroxylase, mitochondrial (Homo sapiens). Put plainly: Inhibition of COQ7 in human HeLa cells assessed as UQ10 level per well at 10 uM after 2 days by HPLC analysis. In kind it is cell-based. The essentials:
as §3

For series [4] the target is unchanged. Put plainly: Inhibition of COQ7 in human HeLa cells assessed as DMQ10 level per well at 10 uM after 2 days by HPLC analysis. It counts as cell-based. The essentials:
as §3

Series [5] shares this target. Put plainly: Inhibition of COQ7 in human PANC1 cells assessed as DMQ10 accumulation at 10 uM after 1 day by HPLC analysis relative to control. It counts as cell-based. The arrangement: scale not given: the % may be the effect or the level left. The settings on record: PANC-1. Put shortly:
(§4)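 Cells (2 or 4 x 10^5/well) cultured overnight, then exposed 24 hr to compound at 10 µM; DMSO controls. Cells suspended in PBS with 5% K3Fe(CN)6, 0.12 µg UQ9 added as internal standard, quinones extracted in ethanol/n-hexane (2:5). Reverse-phase C18 HPLC, isocratic diisopropyl ether/methanol (1:9), 30 °C, UV 275 nm; DMQ10 at 10.2 min. DMQ10 reported as ng/well and % of total quinone; duplicate wells.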

Series [6] shares this target. Put plainly: Inhibition of COQ7 in human BxPC3 cells assessed as DMQ10 accumulation at 10 uM after 1 day by HPLC analysis relative to control. The settings on record: BXPC-3. In kind it is cell-based. Also on record: scale not given: the % may be the effect or the level left. Put shortly:
as §4

For series [7] the target is unchanged. In words: Inhibition of COQ7 in human PC3 cells assessed as DMQ10 accumulation at 10 uM after 1 day by HPLC analysis relative to control. It counts as cell-based. Also on record: scale not given: the % may be the effect or the level left. The note with it: PC-3. The essentials: as §4
For series [8] the target is unchanged. In words: Inhibition of COQ7 in human C3A cells assessed as DMQ10 accumulation at 10 uM after 1 day by HPLC analysis relative to control. In kind it is cell-based. The arrangement: scale not given: the % may be the effect or the level left. Put shortly: as §4
Series [9] has the same target. In words: Inhibition of COQ7 in human HeLa cells assessed as DMQ10 accumulation at 20 uM after 2 days by HPLC analysis. It counts as cell-based. The essentials: as §3
Series [10] shares this target. Put plainly: Inhibition of COQ7 in human HeLa cells assessed as DMQ10 accumulation at 10 uM after 1 day by HPLC analysis relative to control. It counts as cell-based. Also on record: scale not given: the % may be the effect or the level left. The essentials:
as §4

Series [11] shares this target. Put plainly: Inhibition of COQ7 in human HeLa cells assessed as DMQ10 accumulation at 5 uM after 2 days by HPLC analysis. It counts as cell-based. Put shortly: as §3
For series [12] the target is unchanged. In words: Inhibition of COQ7 in human HeLa cells assessed as DMQ10 accumulation at 30 uM after 2 days by HPLC analysis relative to control. It counts as cell-based. Also on record: scale not given: the % may be the effect or the level left. The essentials: as §3
Series [13] shares this target. Put plainly: Inhibition of COQ7 in human HeLa cells assessed as DMQ10 accumulation at 10 uM after 2 days by HPLC analysis relative to control. In kind it is cell-based. Also on record: scale not given: the % may be the effect or the level left. Put shortly: as §3
Series [14] shares this target. Put plainly: Inhibition of COQ7 in human PC3 cells assessed as DMQ10 accumulation at 10 uM after 24 hrs by HPLC analysis relative to control. It counts as cell-based. Also on record: scale not given: the % may be the effect or the level left. The note with it: PC-3. The essentials:
as §4

The subject of series [15] is C3A. Put plainly: Growth inhibition of human C3A cells after 3 days in presence of 10 mM 2-DG by cell-titer-Glo assay. In kind it is functional. The settings on record: 72 h. The essentials:
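C3A cells in EMEM + 10% FBS with 10 mM 2-deoxyglucose in the medium to block glycolysis. Pre-cultured 24 hr, then exposed to graded compound concentrations for 3 further days. Viable cells quantified by CellTiter-Glo 2.0; GI50 by linear interpolation, mean of triplicates.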

In the next series the test system is WI-38. The description is as §1. In kind it is cell-based. The settings on record: wi-38, 96 h, 96 h. The essentials: as §2
The next series relates to PC-3. In words: Cytotoxicity against human PC3 cells assessed as growth inhibition after 3 days by cell-titer-Glo assay. In kind it is functional. The settings on record: PC-3, 72 h. Put shortly: (§5)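 Cells pre-cultured 24 hr, then exposed to a range of compound concentrations for a further 3 days. Viable cells counted by CellTiter-Glo 2.0 luminescence; GI50 obtained by linear interpolation of concentration-response curves, mean of triplicates. Medium: DMEM + 10% FBS for HeLa and PANC-1, EMEM for C3A, F-12K for PC-3; 37 °C, 5% CO2.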

The subject of series [16] is C3A. In words: Antiproliferative activity against human C3A cells at 10 uM assessed as increase in cell death incubated for 24 hrs and measured after 3 days.
In a further series the test system is HeLa. In words: Growth inhibition of human HeLa cells assessed as growth inhibition after 3 days by cell-titer-Glo assay. In kind it is functional. The note with it: 72 h. Put shortly: as §5
Series [17] addresses T1, 5-demethoxyubiquinone hydroxylase, mitochondrial (Homo sapiens). In words: Inhibition of COQ7 in human HeLa cells assessed as DMQ10 level per well at 10 uM after 1 day by HPLC analysis (reference value: 6.8 ng). It counts as cell-based. The essentials: as §4
Series [18] shares this target. In words: Inhibition of COQ7 in human C3A cells assessed as DMQ10 level per well at 10 uM after 1 day by HPLC analysis (reference value: 7.4 ng). It counts as cell-based. The essentials: as §4
The target is the same in series [19]. In words: Inhibition of COQ7 in human PANC1 cells assessed as DMQ10 accumulation at 10 uM after 24 hrs by HPLC analysis relative to control. The arrangement: scale not given: the % may be the effect or the level left. The note with it: PANC-1. It counts as cell-based. The essentials: as §4
The subject of series [20] is C3A. In words: Growth inhibition of human C3A cells assessed as growth inhibition after 3 days by cell-titer-Glo assay. It counts as functional. The note with it: 72 h. Put shortly:
as §5

For the next series, the system named is PANC-1. In words: Growth inhibition of human PANC1 cells after 3 days by cell-titer-Glo assay. It counts as functional. The settings on record: PANC-1, 72 h. Put shortly: as §5

SMILES strings stand for the structures. Several values for one entry are separate records, joined by “and”; a condition that tells them apart may be missing. Identical values can stand only once. Activity calls are given as the source filed them. The rule behind the calls is not given here.

In the case of `Oc1cc(-c2ccccc2)nn1-c1ncccc1Cl`, the 50% growth inhibitory concentration (GI50) at 96 h in series [1] is greater than 30 µM. The results for the Activity in [2], in series [3] and in series [4] were 0%, 20.7 ng and 0 ng, respectively.
As to `Oc1cc(CC2CCCCC2)nn1-c1ccccn1`, the GI50 at 96 h in series [1] amounted to 17.5 µM. Also, the values for the Activity in series [2], in series [3] and in [4] were 42.9%, 8.8 ng and 6.6 ng, respectively.
Turning to `Oc1c(I)cc(Cl)c2cccnc12`, the Activity in series [5] is less than 5%; in series [6], less than 5%; in series [7] it was less than 5%; in series [8], greater than 20%; in series [10] it was greater than 20%. In [9], the result was inactive. Moreover, the result in series [11] was Active.
Consider `Clc1cc(-c2ccccc2)nn1-c1ccccn1`, for which, in series [1], the GI50 at 96 h was greater than 30 µM. Besides, the Activity in [2] was 0%; in series [3] it was 35.7 ng; in [4] it was 0 ng.
For `COc1ccc(-n2nc(-c3ccccc3)cc2O)nc1` the same measures were 25.4 µM, 0%, 6.7 ng and 0 ng.
For `Oc1cc(-c2ccccc2)nn1-c1ccncc1` the same measures were greater than 30 µM, 0%, 33.7 ng and 0 ng.
For `Oc1cc(-c2ccccc2)nn1-c1ccc(C(F)(F)F)cn1` the same measures were 9.4 µM, 49.5%, 9.4 ng and 9.2 ng.
For `Oc1cc(CCc2ccccc2)nn1-c1ccccn1`, the GI50 at 96 h in series [1] amounted to 9.6 µM. Besides, the Activity in series [2] is 51.4%; in series [3], 8.8 ng; in series [4] it was 9.3 ng.
For `Oc1cc(-c2ccccc2)nn1-c1cccnc1`, in [1], the GI50 at 96 h is greater than 30 µM. The Activity turned out to be 0% in series [2], 23.7 ng in series [3] and 0 ng in series [4].
In the case of `Oc1cc(C2CCCCC2)nn1-c1ccccn1`, in series [1], the GI50 at 96 h came to 9.1 µM. Further, the Activity worked out at 20.7% in [2], 5.9 ng in series [3] and 5.5 ng in series [4].
Turning to `Oc1cc(-c2ccccc2)nn1-c1ccccn1`, the Activity in [12] was greater than 30%; in [2], 7.1%; in [13], 19.3%; in series [3] it was 17.1 ng; in series [4], 1.3 ng. Moreover, the GI50 at 96 h in [1] came to 20.8 µM.
Take `Oc1cc(-c2ccccc2)nn1-c1ccc(Cl)cn1`: the Activity in series [14] turned out to be 27.6%; in [2], 52%; in series [17] it was 7.9 ng; in [18] it was 7.8 ng; in series [3], 12.2 ng; in [19], 11.4%. Besides, the Activity in series [4] stood at 13.2 ng. Moreover, the GI50 in the series on C3A [15] is 6.1 µM; in the series with WI-38, 19 µM; with PC-3, greater than 12 µM; in the series on HeLa it was greater than 12 µM; in the series with C3A [20] it was 9 µM; in the series on PANC-1, greater than 12 µM. Also, the GI50 at 96 h in [1] stood at 19 µM. Besides, the result in the series with C3A [16] was inactive.
As to `CS(=O)(=O)c1ccc(-n2nc(-c3ccccc3)cc2O)nc1`, the GI50 at 96 h in series [1] is greater than 30 µM. The Activity in series [2] came out at 11%; in [3] it was 17.8 ng; in [4] it was 2.2 ng.
Consider `Oc1cc(-c2ccccc2)nn1-c1cc(Cl)ccn1`, for which, in series [1], the GI50 at 96 h is greater than 30 µM. Further, the Activity in [2] was 0%; in series [3] it was 22.7 ng; in series [4], 0 ng.
For `Nc1ccc(-n2nc(-c3ccccc3)cc2O)nc1` the same measures were greater than 30 µM, 10%, 23.4 ng and 2.6 ng.
As to `Oc1cc(C2CCC2)nn1-c1ccccn1`, the GI50 at 96 h in series [1] amounted to 25 µM. Moreover, the Activity in [2] was 0%; in [3], 24.4 ng; in [4], 0 ng.
For `Oc1cc(C2CCCC2)nn1-c1ccccn1` the same measures were 12.7 µM, 32.4%, 12.1 ng and 5.8 ng.
Take `Oc1cc(-c2ccccc2)nn1-c1ccc(F)cn1`: the GI50 at 96 h in series [1] stood at 28.9 µM. The Activity was found to be 10.8% in series [2], 14.8 ng in series [3] and 1.8 ng in series [4].
For `Oc1cc(-c2ccccc2)nn1-c1ccccc1` the same measures were greater than 30 µM, 0%, 28.5 ng and 0 ng.
`Cc1ccc(-n2nc(-c3ccccc3)cc2O)nc1`: the Activity in [14] amounted to 14%; in series [2], 32.2%; in [3], 15.4 ng; in series [19], 8.7%; in series [4] it was 7.3 ng. Also, the GI50 in the series with C3A [15] was 20.2 µM; in the series on WI-38, 26.3 µM and > 12 µM; with PC-3, greater than 12 µM; in the series on HeLa, greater than 12 µM; in the series with C3A [20] it was 18.5 µM; in the series on PANC-1, greater than 12 µM. The result with C3A [16] was inactive.

In general, GI50 refers to the concentration that inhibits growth by half.

These data come from ChEMBL document CHEMBL4613220, “Identification of small molecule inhibitors of human COQ7” (Bioorg Med Chem, 2020).
